Assay results: the array DNA melting data of Ke et al. (doi:10.1101/2024.01.08.574731)

How the values were obtained:
[1] = folding enthalpy; higher = less favourable; fluorescence melt of hairpins on a sequencing array, two-state fit; conditions: sodium 0.088 M
Outline: (§1)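 To match UV melts, fitted temperatures were raised by 9.35 °C. These fits were bootstrapped two-state models that gave melting temperature and folding enthalpy, combined by inverse variance over four replicates. The input was normalised Cy3 fluorescence of library hairpins with annealed Cy3 and quencher oligos on a sequenced MiSeq flow cell, imaged in 50 mM Na-HEPES pH 8.0, 25 mM NaCl in 2.5 °C steps up to 60 °C.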

[2] = melting temperature; fluorescence melt of hairpins on a sequencing array, two-state fit, raised by 9.35 °C to match UV melts; conditions: sodium 0.088 M
Outline: as §1

Row | Sequence | folding enthalpy [1] [kcal/mol] | Tm [2] [°C]
1 | GGATGGCGAAAGCCTTCC (((.(((....))).))) | -24.3 | 56.6
2 | GATCTATCTCTAGATC ((((((....)))))) | -28.3 | 39.6
3 | GTCAGCGAAAGCTATGAC ((((((....)))..))) | -20.6 | 44.2
4 | GGGCCATCGAAAGATCCC (((..(((....)))))) | -16.4 | 31.6
5 | GCTGCTCGAAAGAGAGC (((.(((....)))))) | -20.5 | 48
6 | GATCTCCGTCGAGATC ((((((....)))))) | -41.3 | 51
7 | GCCCACGAAAGTGCGGC ((((((....))).))) | -29.5 | 63.3
8 | GATCGCTAGGCGATC ((((((...)))))) | -36.8 | 68.4
9 | GTTCCCGAAAGGGTAAAC ((((((....)))..))) | -11.5 | 28.8
10 | GATCGGAAACGATC (((((....))))) | -28.7 | 55.1
11 | GCAGGCGAAAGCCTTTGC ((((((....)))..))) | -11 | 41
12 | GCTTAGCGAAAGCTTAGC (((.(((....))).))) | -43.1 | 51.9
13 | GTAGGCGGAAACGCTTGC (.(.(((....))).).) | -11.6 | 30.3
14 | GGCTTTGGAAACGAAGCC (((((.(....).))))) | -43.6 | 54
15 | GGGTACGGAAACGTATCC ((.((((....)))).)) | -30.1 | 51.8
16 | GCATGCGAAAGCACGTGC ((((((....)))..))) | -19.2 | 39.8
17 | GCACACGAAAGTGGCTGC ((((((....)))..))) | -20.7 | 54.3
18 | GCGGGATCCGC ((((...)))) | -17.1 | 59.2
19 | GATGAGGCGAAAGCCATC (((..(((....)))))) | -13.1 | 36.3
20 | GACAGACGAAAGTCGTC (((.(((....)))))) | -17.8 | 53
21 | GTCCGAGGAAACCCGGAC (((((.(....).))))) | -40.5 | 53.2
22 | GCTGGCGGAAACGTCGGC ((.(.((....)).).)) | -38.7 | 53.1
23 | GTGCCACGAAAGTGTCAC (((.(((....))).))) | -30 | 53.1

Row | Sequence | folding enthalpy [1] [kcal/mol] | Tm [2] [°C]
24 | GTTCGCGAAAGCGCGAAC ((((((....)))..))) | -27.4 | 65
25 | GGCTACGAAAGTAAGCC ((((((....))).))) | -36.3 | 58.4
26 | GGCACCGGAAACAGCGCC (((.(.(....).).))) | -22.1 | 34.5
27 | GCCCGGCCGAAAGGCGGC (((..(((....)))))) | -13.2 | 57.6
28 | GATCATGTTAATGATC ((((((....)))))) | -40.5 | 56.2
29 | CGAACCGGAAACGGGTCG (((.(((....))).))) | -33.9 | 58.3
30 | GATGCTGCGAAAGCAATC (((..(((....)))))) | -9.87 | 29.3
31 | GCCAGGGGAAACCCCGGC (((.(((....))).))) | -38.6 | 59.8
32 | GCCGAGGGAAACTTCGGC (((((.(....).))))) | -46.2 | 56.8
33 | GATCCCGCGGGGGATC ((((((....)))))) | -31 | 59.9
34 | GCCACGGCGAAAGCCGGC (((..(((....)))))) | -7.83 | 49.1
35 | GTGGTTGGAAACAATCGC (.(.(((....))).).) | -23.3 | 35
36 | GAGCTTGGAAACAAGCTC (((((((....))))))) | -35.1 | 67.8
37 | GTAGTCGGAAACGACTGC (.(((((....))))).) | -29 | 53.7
38 | GGCCACGGAAACGCGACC ((.(.((....)).).)) | -25.8 | 36.7
39 | GACCCCGAAAGGGTGTC ((((((....))).))) | -26.6 | 57.6
40 | GTACGCGAAAGCGTATAC ((((((....)))..))) | -9.55 | 49.2
41 | GCGCGTCGAAAGACACGC (((.(((....))).))) | -45.5 | 62.9
42 | GACTTTGGAAACAAGGTC (((.(((....))).))) | -38.1 | 41.8
43 | CGAAAGAAATTTCG (((((....))))) | -13.6 | 38.5
44 | GATCCTTCGGAGGATC ((((((....)))))) | -38.2 | 52.3
45 | GCTGGGGGAAACCCTAGC (((.(((....))).))) | -36.2 | 53.2
46 | GGTCGTCGAAAGACCACC (((.(((....))).))) | -19.8 | 45.9

Row | Sequence | folding enthalpy [1] [kcal/mol] | Tm [2] [°C]
47 | GGGAGGGGAAACCCTTCC ((.((((....)))).)) | -32.4 | 51.6
48 | GAAGCCGAAAGGCGGTTC ((((((....)))..))) | -9.79 | 47.1
49 | GCATGGCGAAAGCTACGC ((.(.((....)).).)) | -16.4 | 35
50 | GTCGATGGAAACATCAAC ((.((((....)))).)) | -17.6 | 34.7
51 | GGACCAGCGAAAGCTTCC (((..(((....)))))) | -10.3 | 25.2
52 | GGCTTGCGAAAGCAGCC (((.(((....)))))) | -29.1 | 65.3
53 | GCTAACGAAAGTTTGAGC ((((((....)))..))) | -15.6 | 32.6
54 | GGTCCTGGAAACAGAACC (((.(((....))).))) | -29.7 | 38.9
55 | CGCTTACGGAAACGTGCG (((..(((....)))))) | -24.4 | 42.7
56 | GAAAGGGCGAAAGCCTTC (((..(((....)))))) | -9.82 | 24.8
57 | GCCCTGCGAAAGCGTGGC (((..((....))..))) | -21.1 | 55.6
58 | CGGATGCGGAAACGCCCG (((..(((....)))))) | -23.4 | 46.9
59 | GGTGGCGAAAGCCTGACC ((((((....)))..))) | -14.2 | 41.9
60 | GATCGGCGGGCCGATC ((((((....)))))) | -38.9 | 66.9
61 | CGCGACGGAAACGTGGCG (((.(((....))).))) | -49 | 56.9
62 | GCAGTTCCGAAAGGATGC (((..(((....)))))) | -17.8 | 36.7
63 | GGTTACGAAAGTAACACC ((((((....)))..))) | -12.7 | 44.6
64 | GTTCACGAAAGTGTTAAC ((((((....)))..))) | -12.2 | 28
65 | GATCGGACAGCCGATC ((((((....)))))) | -36.9 | 52.4
66 | GAGTTTGGAAACGAACTC (((((.(....).))))) | -36.2 | 47.1
67 | GATCAATACTTTGATC ((((((....)))))) | -39.6 | 48.1
68 | GCATTGCGAAAGCTAAGC ((.(.((....)).).)) | -14.8 | 43.7
69 | GATCACGAAAGTGTAATC ((((((....)))..))) | -10.3 | 30.1
